Test results published in ChEMBL document CHEMBL1158538, “(-)-Menthylamine derivatives as potent and selective antagonists of transient receptor potential melastatin type-8 (TRPM8) channels” (Bioorg Med Chem Lett, 2010).

Target: T1, Transient receptor potential cation channel subfamily V member 1 (Homo sapiens, UniProt Q8NER1)
Test: Agonist activity at human TRPV1 receptor expressed in HEK293 cells assessed as intracellular calcium stimulation relative to inomycin
Assay type: functional, cell-based
In short: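 Ca2+ elevation in HEK-293 cells stably expressing human TRPV1, expressed as percent of the ionomycin ([…]) response. Not measurable if below 10%. Mean ± SEM, N = 3.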

T1 sequence (Q8NER1 whole entry): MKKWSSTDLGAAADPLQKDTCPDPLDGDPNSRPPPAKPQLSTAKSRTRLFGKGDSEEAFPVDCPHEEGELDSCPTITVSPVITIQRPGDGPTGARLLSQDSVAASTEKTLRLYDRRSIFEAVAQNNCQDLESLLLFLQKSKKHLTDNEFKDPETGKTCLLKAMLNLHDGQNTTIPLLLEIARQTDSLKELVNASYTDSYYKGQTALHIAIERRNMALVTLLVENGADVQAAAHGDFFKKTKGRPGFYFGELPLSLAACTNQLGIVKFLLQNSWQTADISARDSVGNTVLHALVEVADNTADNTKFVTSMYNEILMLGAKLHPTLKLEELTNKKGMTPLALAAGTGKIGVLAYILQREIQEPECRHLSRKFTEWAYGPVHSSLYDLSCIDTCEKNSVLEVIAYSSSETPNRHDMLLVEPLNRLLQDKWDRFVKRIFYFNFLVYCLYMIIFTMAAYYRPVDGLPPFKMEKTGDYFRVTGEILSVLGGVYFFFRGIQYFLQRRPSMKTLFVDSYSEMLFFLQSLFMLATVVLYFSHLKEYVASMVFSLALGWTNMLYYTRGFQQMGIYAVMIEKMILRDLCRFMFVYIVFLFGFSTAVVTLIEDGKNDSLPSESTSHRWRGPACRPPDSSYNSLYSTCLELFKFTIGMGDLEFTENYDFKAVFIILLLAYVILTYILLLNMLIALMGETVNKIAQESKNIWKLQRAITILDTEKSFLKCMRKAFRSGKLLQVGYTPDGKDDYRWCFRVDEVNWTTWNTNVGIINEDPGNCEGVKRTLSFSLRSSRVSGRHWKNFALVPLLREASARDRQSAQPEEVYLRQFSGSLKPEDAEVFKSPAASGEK

| Efficacy [%] | Compound |
| --- | --- |
| 8 | CC(C)[C@@H]1CC[C@@H](C)C[C@H]1NC(=O)CCCCCCc1ccccc1 |
| 12.7 | CC(C)[C@@H]1CC[C@@H](C)C[C@H]1NC(=O)NCCc1c[nH]c2ccc(O)cc12 |
| 5.4 | Cc1ccc(C(=O)N[C@@H]2C[C@H](C)CC[C@H]2C(C)C)cc1 |
| 22.6 | CC(C)[C@@H]1CC[C@@H](C)C[C@H]1NC(=O)Oc1cccc(Cl)c1 |
| 3.3 | CC(C)[C@@H]1CC[C@@H](C)C[C@H]1NC(=O)Oc1ccc(C(F)(F)F)cc1 |
| 7.4 | CC(C)[C@@H]1CC[C@@H](C)C[C@H]1NC(=O)Oc1cccc(C(F)(F)F)c1 |
| 5.5 | CC(C)[C@@H]1CC[C@@H](C)C[C@H]1NC(=O)CCCCCCCc1ccccc1 |
| 27.4 | CC(C)[C@@H]1CC[C@@H](C)C[C@H]1NC(=O)c1ccc(C(C)(C)C)cc1 |
| 7.8 | CC(C)[C@@H]1CC[C@@H](C)C[C@H]1NC(=O)c1ccc(-c2ccccc2)cc1 |
| 16.3 | CC(C)[C@@H]1CC[C@@H](C)C[C@H]1NC(=O)Oc1cccc(C(C)(C)C)c1 |
| 41.9 | CC(C)[C@@H]1CC[C@@H](C)C[C@H]1NC(=O)c1cccc(Cl)c1 |

Target: Transient receptor potential cation channel subfamily A member 1 (Rattus norvegicus) (UniProt Q6RI86)
Test: Agonist activity at rat TRPA1 receptor expressed in HEK293 cells assessed as intracellular calcium stimulation relative to isothiocyanate
Assay type: functional, cell-based
In short: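 Intracellular Ca2+ rise in HEK-293 cells stably transfected with rat TRPA1, given as percent of the response to allyl isothiocyanate (100 µM). Efficacy under 10% scored not measurable. N = 3, mean ± SEM.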

Sequence of Transient receptor potential cation channel subfamily A member 1 (Rattus norvegicus) (Q6RI86 whole entry): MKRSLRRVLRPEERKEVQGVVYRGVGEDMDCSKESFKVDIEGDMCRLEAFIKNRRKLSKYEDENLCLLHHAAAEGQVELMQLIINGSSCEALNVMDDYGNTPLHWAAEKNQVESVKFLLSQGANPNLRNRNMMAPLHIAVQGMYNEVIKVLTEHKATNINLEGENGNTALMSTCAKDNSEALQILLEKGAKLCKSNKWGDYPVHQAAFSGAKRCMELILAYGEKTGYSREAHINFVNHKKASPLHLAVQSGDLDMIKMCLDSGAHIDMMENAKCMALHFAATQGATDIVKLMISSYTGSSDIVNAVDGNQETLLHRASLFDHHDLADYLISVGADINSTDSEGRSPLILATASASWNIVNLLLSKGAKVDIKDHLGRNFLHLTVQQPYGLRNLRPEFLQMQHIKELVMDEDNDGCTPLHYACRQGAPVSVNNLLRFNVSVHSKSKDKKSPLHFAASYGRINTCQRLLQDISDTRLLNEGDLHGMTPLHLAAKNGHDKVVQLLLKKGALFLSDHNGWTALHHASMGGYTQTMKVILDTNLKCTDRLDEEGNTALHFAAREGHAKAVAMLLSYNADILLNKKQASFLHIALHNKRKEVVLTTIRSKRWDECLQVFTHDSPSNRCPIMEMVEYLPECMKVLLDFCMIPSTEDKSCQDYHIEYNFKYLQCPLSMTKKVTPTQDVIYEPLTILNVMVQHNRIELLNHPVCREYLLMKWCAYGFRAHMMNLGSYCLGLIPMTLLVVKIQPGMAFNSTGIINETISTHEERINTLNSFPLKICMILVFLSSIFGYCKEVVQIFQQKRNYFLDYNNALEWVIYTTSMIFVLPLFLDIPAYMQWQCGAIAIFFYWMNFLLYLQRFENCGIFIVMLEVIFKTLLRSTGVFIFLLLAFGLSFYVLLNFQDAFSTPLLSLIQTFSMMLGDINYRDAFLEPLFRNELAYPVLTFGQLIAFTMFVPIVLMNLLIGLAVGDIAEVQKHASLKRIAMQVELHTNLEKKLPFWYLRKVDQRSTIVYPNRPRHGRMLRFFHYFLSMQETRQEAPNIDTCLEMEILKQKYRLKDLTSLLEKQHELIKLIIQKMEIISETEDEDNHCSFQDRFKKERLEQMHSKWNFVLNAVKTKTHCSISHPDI

| Efficacy [%] | Compound |
| --- | --- |
| 42.8 | CC(C)[C@@H]1CC[C@@H](C)C[C@H]1NC(=O)CCCCCCc1ccccc1 |
| < 10 | CC(C)[C@@H]1CC[C@@H](C)C[C@H]1NC(=O)NCCc1c[nH]c2ccc(O)cc12 |
| < 10 | Cc1ccc(C(=O)N[C@@H]2C[C@H](C)CC[C@H]2C(C)C)cc1 |
| 309 | CC(C)[C@@H]1CC[C@@H](C)C[C@H]1NC(=O)Oc1cccc(Cl)c1 |
| 88.9 | CC(C)[C@@H]1CC[C@@H](C)C[C@H]1NC(=O)Oc1ccc(C(F)(F)F)cc1 |
| 220 | CC(C)[C@@H]1CC[C@@H](C)C[C@H]1NC(=O)Oc1cccc(C(F)(F)F)c1 |
| 67 | CC(C)[C@@H]1CC[C@@H](C)C[C@H]1NC(=O)CCCCCCCc1ccccc1 |
| 138 | CC(C)[C@@H]1CC[C@@H](C)C[C@H]1NC(=O)c1ccc(C(C)(C)C)cc1 |
| 34.7 | CC(C)[C@@H]1CC[C@@H](C)C[C@H]1NC(=O)c1ccc(-c2ccccc2)cc1 |
| 273 | CC(C)[C@@H]1CC[C@@H](C)C[C@H]1NC(=O)Oc1cccc(C(C)(C)C)c1 |
| < 10 | CC(C)[C@@H]1CC[C@@H](C)C[C@H]1NC(=O)c1cccc(Cl)c1 |

Target: Transient receptor potential cation channel subfamily A member 1 (Rattus norvegicus, UniProt Q6RI86)
Test: Agonist activity at rat TRPA1 receptor expressed in HEK293 cells assessed as intracellular calcium stimulation
Assay type: functional, cell-based
In short: (§1)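 Stably transfected HEK-293 lines (human TRPV1 or rat TRPA1) exposed to compound; rise in intracellular Ca2+ recorded. Non-transfected HEK-293 cells served as control. EC50 reported as mean ± SEM, N = 3.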

Sequence of Transient receptor potential cation channel subfamily A member 1 (Q6RI86 whole entry): as above

| EC50 [nM] | Compound |
| --- | --- |
| 400 | CC(C)[C@@H]1CC[C@@H](C)C[C@H]1NC(=O)CCCCCCc1ccccc1 |
| 30000 | CC(C)[C@@H]1CC[C@@H](C)C[C@H]1NC(=O)Oc1cccc(Cl)c1 |
| 3000 | CC(C)[C@@H]1CC[C@@H](C)C[C@H]1NC(=O)Oc1ccc(C(F)(F)F)cc1 |
| 13800 | CC(C)[C@@H]1CC[C@@H](C)C[C@H]1NC(=O)Oc1cccc(C(F)(F)F)c1 |
| 26700 | CC(C)[C@@H]1CC[C@@H](C)C[C@H]1NC(=O)CCCCCCCc1ccccc1 |
| 4900 | CC(C)[C@@H]1CC[C@@H](C)C[C@H]1NC(=O)c1ccc(C(C)(C)C)cc1 |
| 4100 | CC(C)[C@@H]1CC[C@@H](C)C[C@H]1NC(=O)c1ccc(-c2ccccc2)cc1 |
| 36700 | CC(C)[C@@H]1CC[C@@H](C)C[C@H]1NC(=O)Oc1cccc(C(C)(C)C)c1 |

System: LNCaP
Test: Induction of apoptosis in human LNCAP cells assessed as caspase 3/7 release at 1 uM
Assay type: functional
In short: (§2)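 Prostate carcinoma cells (LNCaP, high TRPM8; DU-145, negligible TRPM8) were treated at 1 µM. Apoptosis was read as caspase 3/7 release in arbitrary units. Anti-FAS antibody plus camptothecin served as reference. Means ± SD, N = 3 experiments.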

| Compound | Activity [a.u.] |
| --- | --- |
| CC(C)[C@@H]1CC[C@@H](C)C[C@H]1NC(=O)c1ccc(-c2ccccc2)cc1 | 58576 |

Target: T1, Transient receptor potential cation channel subfamily V member 1
Test: Agonist activity at human TRPV1 receptor expressed in HEK293 cells assessed as intracellular calcium stimulation
Assay type: functional, cell-based
In short: as §1

| EC50 [nM] | Compound |
| --- | --- |
| 52200 | CC(C)[C@@H]1CC[C@@H](C)C[C@H]1NC(=O)NCCc1c[nH]c2ccc(O)cc12 |
| 19200 | CC(C)[C@@H]1CC[C@@H](C)C[C@H]1NC(=O)Oc1cccc(Cl)c1 |
| 250 | CC(C)[C@@H]1CC[C@@H](C)C[C@H]1NC(=O)c1ccc(C(C)(C)C)cc1 |
| 5800 | CC(C)[C@@H]1CC[C@@H](C)C[C@H]1NC(=O)Oc1cccc(C(C)(C)C)c1 |
| 7600 | CC(C)[C@@H]1CC[C@@H](C)C[C@H]1NC(=O)c1cccc(Cl)c1 |

System: DU-145
Test: Induction of apoptosis in human DU145 cells assessed as caspase 3/7 release at 1 uM
Assay type: functional
In short: as §2

| Compound | Activity [a.u.] |
| --- | --- |
| CC(C)[C@@H]1CC[C@@H](C)C[C@H]1NC(=O)c1ccc(-c2ccccc2)cc1 | 9770 |

Target: T2, Transient receptor potential cation channel subfamily M member 8 (Rattus norvegicus, UniProt Q8R455)
Test: Antagonist activity at rat TRMP8 receptor expressed in HEK293 cells assessed as icilin-induced calcium elevation
Assay type: functional, cell-based
In short: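 HEK-293 cells stably expressing rat TRPM8 received compound 5 min before icilin (0.25 µM). Inhibition of the intracellular Ca2+ elevation was measured. IC50 given as mean ± SEM of N = 3.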

T2 sequence (Q8R455 whole entry): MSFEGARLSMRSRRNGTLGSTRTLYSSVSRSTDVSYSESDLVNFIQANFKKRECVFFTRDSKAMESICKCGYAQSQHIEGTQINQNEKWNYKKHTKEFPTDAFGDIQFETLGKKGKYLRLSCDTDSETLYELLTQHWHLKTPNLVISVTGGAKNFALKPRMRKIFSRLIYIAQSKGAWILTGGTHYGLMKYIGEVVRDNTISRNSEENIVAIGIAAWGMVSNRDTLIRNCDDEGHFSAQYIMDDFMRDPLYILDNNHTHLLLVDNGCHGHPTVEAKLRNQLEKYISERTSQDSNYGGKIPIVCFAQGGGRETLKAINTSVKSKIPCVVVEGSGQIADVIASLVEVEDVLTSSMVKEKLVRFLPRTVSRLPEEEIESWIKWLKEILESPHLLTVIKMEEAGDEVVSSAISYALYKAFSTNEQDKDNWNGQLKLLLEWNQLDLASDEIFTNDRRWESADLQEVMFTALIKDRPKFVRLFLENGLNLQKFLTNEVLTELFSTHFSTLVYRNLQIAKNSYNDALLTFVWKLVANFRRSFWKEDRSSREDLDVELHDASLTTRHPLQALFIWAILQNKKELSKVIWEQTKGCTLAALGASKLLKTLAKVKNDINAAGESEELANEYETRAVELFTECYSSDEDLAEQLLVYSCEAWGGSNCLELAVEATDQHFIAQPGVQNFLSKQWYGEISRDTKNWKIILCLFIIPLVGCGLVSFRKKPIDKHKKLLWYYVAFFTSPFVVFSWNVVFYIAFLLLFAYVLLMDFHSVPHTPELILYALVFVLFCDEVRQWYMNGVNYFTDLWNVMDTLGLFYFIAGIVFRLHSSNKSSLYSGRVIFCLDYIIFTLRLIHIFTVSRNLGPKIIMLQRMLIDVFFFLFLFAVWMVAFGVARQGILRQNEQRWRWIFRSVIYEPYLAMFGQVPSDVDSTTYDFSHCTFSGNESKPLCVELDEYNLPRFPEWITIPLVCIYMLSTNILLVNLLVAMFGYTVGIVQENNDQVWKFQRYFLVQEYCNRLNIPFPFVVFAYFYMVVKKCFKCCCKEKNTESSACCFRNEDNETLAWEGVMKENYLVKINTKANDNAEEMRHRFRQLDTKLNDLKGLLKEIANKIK

| IC50 [nM] | Compound |
| --- | --- |
| 400 | CC(C)[C@@H]1CC[C@@H](C)C[C@H]1NC(=O)CCCCCCc1ccccc1 |
| 31000 | CC(C)[C@@H]1CC[C@@H](C)C[C@H]1NC(=O)NCCc1c[nH]c2ccc(O)cc12 |
| 2500 | Cc1ccc(C(=O)N[C@@H]2C[C@H](C)CC[C@H]2C(C)C)cc1 |
| 500 | CC(C)[C@@H]1CC[C@@H](C)C[C@H]1NC(=O)Oc1cccc(Cl)c1 |
| 700 | CC(C)[C@@H]1CC[C@@H](C)C[C@H]1NC(=O)Oc1ccc(C(F)(F)F)cc1 |
| 600 | CC(C)[C@@H]1CC[C@@H](C)C[C@H]1NC(=O)Oc1cccc(C(F)(F)F)c1 |
| 500 | CC(C)[C@@H]1CC[C@@H](C)C[C@H]1NC(=O)CCCCCCCc1ccccc1 |
| 60800 | CC(C)[C@@H]1CC[C@@H](C)C[C@H]1NC(=O)c1ccc(C(C)(C)C)cc1 |
| 50 | CC(C)[C@@H]1CC[C@@H](C)C[C@H]1NC(=O)c1ccc(-c2ccccc2)cc1 |
| 3300 | CC(C)[C@@H]1CC[C@@H](C)C[C@H]1NC(=O)Oc1cccc(C(C)(C)C)c1 |
| 2100 | CC(C)[C@@H]1CC[C@@H](C)C[C@H]1NC(=O)c1cccc(Cl)c1 |

Target: T2, Transient receptor potential cation channel subfamily M member 8
Test: Antagonist activity at rat TRMP8 receptor expressed in HEK293 cells assessed as menthol-induced calcium elevation
Assay type: functional, cell-based
In short: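 Rat TRPM8-transfected HEK-293 cells were pretreated with compound for 5 min, then challenged with menthol (20 µM). Block of the Ca2+ rise gave IC50 (means ± SEM, N = 3).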

| IC50 [nM] | Compound |
| --- | --- |
| 400 | CC(C)[C@@H]1CC[C@@H](C)C[C@H]1NC(=O)CCCCCCc1ccccc1 |
| 15800 | CC(C)[C@@H]1CC[C@@H](C)C[C@H]1NC(=O)NCCc1c[nH]c2ccc(O)cc12 |
| 2200 | Cc1ccc(C(=O)N[C@@H]2C[C@H](C)CC[C@H]2C(C)C)cc1 |
| 1500 | CC(C)[C@@H]1CC[C@@H](C)C[C@H]1NC(=O)Oc1cccc(Cl)c1 |
| 200 | CC(C)[C@@H]1CC[C@@H](C)C[C@H]1NC(=O)Oc1ccc(C(F)(F)F)cc1 |
| 300 | CC(C)[C@@H]1CC[C@@H](C)C[C@H]1NC(=O)Oc1cccc(C(F)(F)F)c1 |
| 400 | CC(C)[C@@H]1CC[C@@H](C)C[C@H]1NC(=O)CCCCCCCc1ccccc1 |
| 97600 | CC(C)[C@@H]1CC[C@@H](C)C[C@H]1NC(=O)c1ccc(C(C)(C)C)cc1 |
| 20 | CC(C)[C@@H]1CC[C@@H](C)C[C@H]1NC(=O)c1ccc(-c2ccccc2)cc1 |
| 5900 | CC(C)[C@@H]1CC[C@@H](C)C[C@H]1NC(=O)Oc1cccc(C(C)(C)C)c1 |
| 2800 | CC(C)[C@@H]1CC[C@@H](C)C[C@H]1NC(=O)c1cccc(Cl)c1 |
